These results are taken from ChEMBL document CHEMBL3352197, “Design, synthesis, in silico and in vitro studies of novel 4-methylthiazole-5-carboxylic acid derivatives as potent anti-cancer agents” (Bioorg Med Chem Lett, 2014).

A word on the logP: it is the decadic logarithm of the partition coefficient of the neutral form, usually between octanol and water. High values mean higher lipophilicity, low ones lower lipophilicity.

SMILES strings stand for the structures.

The subject of data set [1] is MDA-MB-231. Put plainly: Cytotoxicity against human MDA-MB-231 cells assessed as cell viability at 10 ug/ml after 24 to 48 hrs by trypan blue exclusion assay (reference value: 87.54 +/- 2.11%). The data set is classed as functional. The conditions noted are these: read-out: Activity. In outline:
(§1)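 MDA-MB-231 cells (DMEM, 10% FBS, 2 mM glutamine, 37 °C, 5% CO2) seeded at 2 x 10^5/well and grown 24 h. Compound in fresh medium with 0.1% DMSO (solvent control) for 24–48 h at 37 °C. Floating plus trypsinized adherent cells mixed 1:1 with 0.4% trypan blue and counted by haemocytometer. % viable = (total − dead)/total × 100. Mean SE, n = 3.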

Data set [2] concerns MDA-MB-231. Put plainly: Cytotoxicity against human MDA-MB-231 cells assessed as cell viability at 100 ug/ml after 24 to 48 hrs by trypan blue exclusion assay (reference value: 86.21 +/- 1.80%). The conditions noted are these: read-out: Activity. It counts as functional. In outline: as §1
The test system of data set [3] is MDA-MB-231. Put plainly: Cytotoxicity against human MDA-MB-231 cells assessed as optical density after 24 hrs by MTT assay (Rvb =2.43 +/- 0.05 nm). It counts as functional. In outline: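 Exponentially growing MDA-MB-231 cells were resuspended in medium with 10% FBS, washed with PBS, and treated in fresh medium for 24 h. MTT (5 mg/mL stock in PBS) was then added for 4 h at 37 °C. Formazan was dissolved in DMSO and optical density read at 570 nm.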
(In general: Formazan colour is commonly taken as a measure of viable cells.)

A short description of data set [4]: Lipophilicity, log P of the compound. The data set is classed as physicochemical. The conditions noted are these: octanol/water.

For `Cc1nc(-c2ccc(OCC(C)C)c(C#N)c2)sc1C(=O)N1CCC(c2noc3cc(F)ccc23)CC1`, the viability at 10 µg/mL in data set [1] was 64.6%. Besides, the viability at 100 µg/mL in data set [2] came to 56.3%. In addition, in data set [3], the OD was 1.65. In addition, the logP in data set [4] came to 2.7.
For `Cc1nc(-c2ccc(OCC(C)C)cc2)sc1C(=O)O` the same measures were 71.2%, 59.3%, 1.73 and 3.08.
For `Cc1nc(-c2ccc(OCC(C)C)c(C#N)c2)sc1C(=O)OCC(C)C` the same measures were 44.2%, 36.2%, 1.16 and 0.
`Cc1nc(-c2ccc(OCC(C)C)c(C#N)c2)sc1C(=O)Nc1ccccc1`: the viability at 10 µg/mL in data set [1] turned out to be 62.7%. In addition, the viability at 100 µg/mL in data set [2] is 50.7%. Moreover, the OD in data set [3] turned out to be 1.31. This compound showed a logP in data set [4] of 4.57.
For `Cc1nc(-c2ccc(OCC(C)C)c(C#N)c2)sc1C(=O)NCc1ccccc1F`, in that order: 58.3%, 43.2%, 1.27 and 2.9.
For `Cc1nc(-c2ccc(OCC(C)C)c(C#N)c2)sc1C(=O)NCc1ccccc1` the same measures were 73.6%, 63.5%, 1.89 and 2.2.
For `COC(=O)c1sc(-c2ccc(OCC(C)C)c(C#N)c2)nc1C` the same measures were 76.7%, 67.6%, 2.27 and 1.63.
For `Cc1nc(-c2ccc(OCC(C)C)c(C#N)c2)sc1C(=O)n1cc(F)c(N)nc1=O`, the viability at 10 µg/mL in data set [1] is 74.6%. Also, the viability at 100 µg/mL in data set [2] was 66.4%. In data set [3], the OD amounted to 2.11. Also, the logP in data set [4] worked out at 0.94.
For `Cc1nc(-c2ccc(OCC(C)C)c(C#N)c2)sc1C(=O)O` [FEBUXOSTAT] the same measures were 38.3%, 27.7%, 0.56 and 1.35.
As for `Cc1ccc(-c2cc(C(F)(F)F)nn2-c2ccc(S(N)(=O)=O)cc2)cc1` [CELECOXIB], the viability at 10 µg/mL in data set [1] amounted to 17.3%. In data set [2], the viability at 100 µg/mL came out at 11.4%. The OD in data set [3] stood at 0.27.
Regarding `Cc1nc(-c2ccc(OCC(C)C)c(C#N)c2)sc1C(=O)NCc1cccc(F)c1`, the viability at 10 µg/mL in data set [1] came to 64.3%. Besides, the viability at 100 µg/mL in data set [2] turned out to be 54.3%. Further, the OD in data set [3] was 1.44. For the same compound, in data set [4], the logP was determined as 2.86.
For `Cc1nc(-c2ccc(OCC(C)C)c(C#N)c2)sc1C(=O)NCc1ccc(F)cc1` the same measures were 21.8%, 13.1%, 0.33 and 2.86.
For `Cc1nc(-c2ccc(OCC(C)C)c(C#N)c2)sc1C(=O)n1ccc(N)nc1=O` the same measures were 40.9%, 29.2%, 0.79 and 1.59.
